# According to ChEMBL document CHEMBL1153955, “Indolylarylsulfones bearing natural and unnatural amino acids. Discovery of potent inhibitors of HIV-1 non-nucleoside wild type and resistant mutant strains reverse transcriptase and coxsackie B4 virus” (J Med Chem, 2009):
# Tests used:
# [1] = tested on: Respiratory syncytial virus; test: Antiviral activity against RSV Long in human HeLa cells assessed as protection against virus-induced cytopathicity; format: functional, organism-based
# Method in brief: (§1)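 Confluent cell monolayers inoculated with 100 CCID₅₀ virus. After 1-2 h adsorption, residual virus removed and cultures incubated with varying compound concentrations. Cytopathicity scored once it reached completion in untreated infected controls. EC₅₀ = dose reducing virus-induced cytopathogenicity by 50%.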
# [2] = tested on: Vesicular stomatitis virus; test: Antiviral activity against VSV in human HeLa cells assessed as protection against virus-induced cytopathicity; format: functional, organism-based
# [3] = tested on: Human immunodeficiency virus 1; test: Antiviral activity against HIV1 3B in human CEM cells assessed as protection against virus-induced cytopathicity after 4 days; format: functional, organism-based; settings: Human immunodeficiency virus 1, 3B, CCRF-CEM, 96 h
# Method in brief: (§2)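 CEM cells (~3 × 10⁵ cells/mL) infected with ~100 CCID₅₀ per mL of HIV-1 (IIIB) or HIV-2 (ROD), then seeded into wells containing compound dilutions. After 4 days at 37 °C, syncytium (giant cell) formation was examined microscopically. EC₅₀ = concentration protecting CEM cells from HIV cytopathicity by 50%.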
# [4] = tested on: Human immunodeficiency virus 2; test: Antiviral activity against HIV2 ROD in human CEM cells assessed as protection against virus-induced cytopathicity after 4 days; format: functional, organism-based; settings: Human immunodeficiency virus 2, ROD, CCRF-CEM, 96 h; method in brief: as §2
# L1210 = test: Antiproliferative activity against mouse L1210 cells after 2 days; format: cell-based; settings: L1210, 48 h
# Method in brief: (§3)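 Cells seeded at 5 × 10⁴ to 7.5 × 10⁴ cells/200 µL with or without serial compound dilutions; incubated at 37 °C for 2 days (L1210) or 3 days (Molt4/C8, CEM). Cell numbers counted with a Coulter counter. CC₅₀ = concentration reducing proliferation by 50% versus untreated controls, read from plots of cell number (% of control) against concentration. Means of at least two independent experiments.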
# [5] = Antiproliferative activity against human Molt4/C8 cells after 3 days; format: cell-based; settings: MOLT-4, 72 h; method in brief: as §3
# CCRF-CEM = test: Antiproliferative activity against human CEM cells after 3 days; format: cell-based; settings: 72 h; method in brief: as §3
# [6] = tested on: Human immunodeficiency virus 1; test: Antiviral activity against HIV1 with reverse transcriptase L100I mutation in human CEM cells assessed as protection against virus-induced cytopathicity; format: functional, organism-based; settings: Human immunodeficiency virus 1, CCRF-CEM
# Method in brief: (§4)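 CEM cells (~3 × 10⁵ cells/mL) were infected with ~100 CCID₅₀ virus per mL and seeded with serial compound dilutions. After 4 days at 37 °C, syncytium (giant cell) formation was scored microscopically. EC₅₀ is the concentration giving 50% protection against virus cytopathicity.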
# [7] = tested on: Human immunodeficiency virus 1; test: Antiviral activity against HIV1 with reverse transcriptase K103N mutation in human CEM cells assessed as protection against virus-induced cytopathicity; format: functional, organism-based; settings: Human immunodeficiency virus 1, CCRF-CEM; method in brief: as §4
# [8] = tested on: Human immunodeficiency virus 1; test: Antiviral activity against HIV1 with reverse transcriptase Y181C mutation in human CEM cells assessed as protection against virus-induced cytopathicity; format: functional, organism-based; settings: Human immunodeficiency virus 1, CCRF-CEM; method in brief: as §4
# [9] = tested on: Human immunodeficiency virus 1; test: Antiviral activity against HIV1 with reverse transcriptase Y181I mutation in human CEM cells assessed as protection against virus-induced cytopathicity; format: functional, organism-based; settings: Human immunodeficiency virus 1, CCRF-CEM; method in brief: as §4
# [10] = tested on: Human immunodeficiency virus 1; test: Antiviral activity against HIV1 with reverse transcriptase Y188L mutation in human CEM cells assessed as protection against virus-induced cytopathicity; format: functional, organism-based; settings: Human immunodeficiency virus 1, CCRF-CEM; method in brief: as §4
# [11] = target: Human immunodeficiency virus type 1 reverse transcriptase (Human immunodeficiency virus 1, UniProt Q72547); test: Inhibition of HIV1 reverse transcriptase p66/p51
# [12] = target: Human immunodeficiency virus type 1 reverse transcriptase (Human immunodeficiency virus 1, UniProt Q72547, L100I); test: Inhibition of HIV1 reverse transcriptase p66/p51 L100I mutant
# Method in brief: (§5)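 Substrate was 0.5 µg poly(rA)/oligo(dT) 10:1 (0.3 µM 3′-OH ends) with 10 µM [³H]dTTP, at 37 °C. Acid-precipitable radioactivity was counted on GF/C filters after TCA washes.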
# [13] = target: Human immunodeficiency virus type 1 reverse transcriptase (Human immunodeficiency virus 1, UniProt Q72547, K103N); test: Inhibition of HIV1 reverse transcriptase p66/p51 K103N mutant; method in brief: as §5
# [14] = target: Human immunodeficiency virus type 1 reverse transcriptase (Human immunodeficiency virus 1, UniProt Q72547, Y181I); test: Inhibition of HIV1 reverse transcriptase p66/p51 Y181I mutant; method in brief: as §5
# [15] = Cytotoxicity against human HeLa cells assessed as drug level causing microscopically detectable alteration of normal cell morphology after 3 days; format: cell-based
# Method in brief: (§6)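 Serial compound dilutions added to confluent HeLa or Vero monolayers. MCC = minimum concentration causing microscopically detectable alteration of cell morphology after 3 days of incubation.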
# [16] = Cytotoxicity against african green monkey Vero cells assessed as drug level causing microscopically detectable alteration of normal cell morphology after 3 days; format: cell-based; settings: chlorocebus sabaeus; method in brief: as §6
# Coxsackievirus B4 [17] = test: Antiviral activity against Coxsackievirus B4 in human HeLa cells assessed as protection against virus-induced cytopathicity; format: functional, organism-based; settings: Enterovirus B; method in brief: as §1
# Coxsackievirus B4 [18] = test: Antiviral activity against Coxsackievirus B4 in african green monkey Vero cells assessed as protection against virus-induced cytopathicity; format: functional, organism-based; settings: Enterovirus B; method in brief: as §1
# Human respirovirus 3 = test: Antiviral activity against Parainfluenza virus type 3 in african green monkey Vero cells assessed as protection against virus-induced cytopathicity; format: functional, organism-based; settings: Human respirovirus 3, Vero; method in brief: as §1
# [19] = tested on: Mammalian orthoreovirus 1; test: Antiviral activity against Reovirus 1 in african green monkey Vero cells assessed as protection against virus-induced cytopathicity; format: functional, organism-based; settings: Mammalian orthoreovirus 1, Vero; method in brief: as §1
# Sindbis virus = test: Antiviral activity against Sindbis virus in african green monkey Vero cells assessed as protection against virus-induced cytopathicity; format: functional, organism-based; method in brief: as §1
# Punta Toro virus = test: Antiviral activity against Punta Toro virus in african green monkey Vero cells assessed as protection against virus-induced cytopathicity; format: functional, organism-based; method in brief: as §1
# [20] = Cytotoxicity against human HEL cells assessed as drug level causing microscopically detectable alteration of normal cell morphology after 3 days; format: cell-based
# Human alphaherpesvirus 1 [21] = test: Antiviral activity against HSV1 KOS in human HEL cells assessed as protection against virus-induced cytopathicity; format: functional, organism-based; settings: Human alphaherpesvirus 1, KOS
# Human alphaherpesvirus 2 = test: Antiviral activity against HSV2 G in human HEL cells assessed as protection against virus-induced cytopathicity; format: functional, organism-based; settings: Human alphaherpesvirus 2, strain G; method in brief: as §1
# Vaccinia virus = test: Antiviral activity against Vaccinia virus Lederle in human HEL cells assessed as protection against virus-induced cytopathicity; format: functional, organism-based; settings: Orthopoxvirus vaccinia
# [22] = tested on: Vesicular stomatitis virus; test: Antiviral activity against VSV in human HEL cells assessed as protection against virus-induced cytopathicity; format: functional, organism-based
# Human alphaherpesvirus 1 [23] = test: Antiviral activity against thymidine kinase deficient and acyclovir resistant HSV1 KOS in human HEL cells assessed as protection against virus-induced cytopathicity; format: functional, organism-based; settings: Human alphaherpesvirus 1, KOS
# [24] = Cytotoxicity against MDCK cells assessed as drug level causing microscopically detectable alteration of normal cell morphology; format: cell-based, Canis lupus familiaris; settings: dog
# [25] = Cytotoxicity against MDCK cells by MTS assay; format: cell-based, Canis lupus familiaris; settings: dog
# Influenza A virus [26] = test: Antiviral activity against influenza H1N1 virus in MDCK cells assessed as reduction of virus-induced cytopathicity by visual cytopathic effect scoring method; format: functional, organism-based
# Influenza A virus [27] = test: Antiviral activity against influenza H1N1 virus in MDCK cells assessed as reduction of virus-induced cytopathicity by MTS method; format: functional, organism-based; settings: Influenza A virus, H1N1, MDCK
# Influenza A virus H3N2 [28] = test: Antiviral activity against influenza H3N2 virus in MDCK cells assessed as reduction of virus-induced cytopathicity by visual cytopathic effect scoring method; format: functional, organism-based
# Influenza A virus H3N2 [29] = test: Antiviral activity against influenza H3N2 virus in MDCK cells assessed as reduction of virus-induced cytopathicity by MTS method; format: functional, organism-based
# Influenza B virus [30] = test: Antiviral activity against influenza B virus in MDCK cells assessed as reduction of virus-induced cytopathicity by visual cytopathic effect scoring method; format: functional, organism-based
# Influenza B virus [31] = test: Antiviral activity against influenza B virus in MDCK cells assessed as reduction of virus-induced cytopathicity by MTS method; format: functional, organism-based
# [32] = Cytotoxicity against feline CRFK cells by MTS assay; format: cell-based, Felis catus; settings: cat
# Feline coronavirus = test: Antiviral activity against Feline coronavirus in feline […] cells assessed as inhibition of virus-induced cytopathicity; format: functional, organism-based; settings: Alphacoronavirus 1
# Felid alphaherpesvirus 1 = test: Antiviral activity against Feline herpesvirus in feline […] cells assessed as inhibition of virus-induced cytopathicity; format: functional, organism-based
smiles,measurement,setting,value
Cc1cc(C)cc(S(=O)(=O)c2c(C(=O)NC(C)CS(N)(=O)=O)[nH]c3ccc(Cl)cc23)c1 (configuration not stated),EC50,[1],> 20 µM
same,EC50,[2],> 20 µM
same,EC50,[3],0.0023 µM
same,EC50,[4],> 10 µM
same,IC50,L1210,15 µM
same,IC50,[5],8.8 µM
same,IC50,CCRF-CEM,13 µM
same,IC50,[6],0.002 µM
same,IC50,[7],0.036 µM
same,IC50,[8],0.39 µM
same,IC50,[9],> 1 µM
same,IC50,[10],> 1 µM
same,IC50,[11]; read-out: IC50,0.0004 µM
same,IC50,[12]; read-out: IC50,0.004 µM
same,IC50,[13]; read-out: IC50,0.233 µM
same,IC50,[14]; read-out: IC50,1.94 µM
same,MCC at 72 h,[15],100 µM
same,MCC at 72 h,[16],≥ 20 µM
same,EC50,Coxsackievirus B4 [17],3 µM
same,EC50,Coxsackievirus B4 [18],12 µM
same,EC50,Human respirovirus 3,> 20 µM
same,EC50,[19],20 µM
same,EC50,Sindbis virus,> 20 µM
same,EC50,Punta Toro virus,> 20 µM
same,MCC at 72 h,[20],20 µM
same,EC50,Human alphaherpesvirus 1 [21],> 4 µM
same,EC50,Human alphaherpesvirus 2,> 4 µM
same,EC50,Vaccinia virus,> 4 µM
same,EC50,[22],> 4 µM
same,EC50,Human alphaherpesvirus 1 [23],> 4 µM
same,MCC,[24],20 µM
same,CC50,[25],12.2 µM
same,EC50,Influenza A virus [26],> 4 µM
same,EC50,Influenza A virus [27],> 4 µM
same,EC50,Influenza A virus H3N2 [28],> 4 µM
same,EC50,Influenza A virus H3N2 [29],> 4 µM
same,EC50,Influenza B virus [30],> 4 µM
same,EC50,Influenza B virus [31],> 4 µM
same,CC50,[32],11.1 µM
same,EC50,Feline coronavirus,> 4 µM
same,EC50,Felid alphaherpesvirus 1,> 4 µM
Cc1cc(C)cc(S(=O)(=O)c2c(C(=O)NCCS(N)(=O)=O)[nH]c3ccc(Cl)c(F)c23)c1,EC50,[1],20 µM
same,EC50,[2],> 20 µM
same,EC50,[3],0.0023 µM
same,EC50,[4],> 10 µM
same,IC50,L1210,42 µM
same,IC50,[5],36 µM
same,IC50,CCRF-CEM,31 µM
same,IC50,[11],ND(Insoluble)
same,IC50,[12],ND(Insoluble)
same,IC50,[13],ND(Insoluble)
same,IC50,[14],ND(Insoluble)
same,MCC at 72 h,[15],100 µM
same,MCC at 72 h,[16],100 µM
same,EC50,Coxsackievirus B4 [17],7 µM
same,EC50,Coxsackievirus B4 [18],> 20 µM
same,EC50,Human respirovirus 3,> 20 µM
same,EC50,[19],> 20 µM
same,EC50,Sindbis virus,> 20 µM
same,EC50,Punta Toro virus,> 20 µM
same,MCC at 72 h,[20],100 µM
same,EC50,Human alphaherpesvirus 1 [21],> 20 µM
same,EC50,Human alphaherpesvirus 2,> 20 µM
same,EC50,Vaccinia virus,> 20 µM
same,EC50,[22],> 20 µM
same,EC50,Human alphaherpesvirus 1 [23],> 20 µM
same,MCC,[24],20 µM
same,CC50,[25],7.4 µM
same,EC50,Influenza A virus [26],> 4 µM
same,EC50,Influenza A virus [27],> 4 µM
same,EC50,Influenza A virus H3N2 [28],> 4 µM
same,EC50,Influenza A virus H3N2 [29],> 4 µM
same,EC50,Influenza B virus [30],> 4 µM
same,EC50,Influenza B virus [31],> 4 µM
same,CC50,[32],34.6 µM
same,EC50,Feline coronavirus,> 20 µM
same,EC50,Felid alphaherpesvirus 1,> 20 µM
